Source: PubChem BioAssay
ERAP1 inh – human ERAP1 aminopeptidase inhibitors, primary screen, biochemical, single point, plate reader. recombinant ERAP1, Leu-AMC fluorescence, 60 min. Endoplasmic reticulum aminopeptidase 1 (Homo sapiens), Q9NZ08. actives 0.15% (n = 340,000). inhibition, % at 10.7 µM. AID 652197, 2013;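 active = mean replicate inhibition of at least 30%, or all replicates individually reaching that 30% level; inactive = mean below 30% and not every replicate reaching it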;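 also: 0% = neutral control wells and 100% = L-leucinethiol positive control wells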
Target sequence (Q9NZ08 whole entry, looked up): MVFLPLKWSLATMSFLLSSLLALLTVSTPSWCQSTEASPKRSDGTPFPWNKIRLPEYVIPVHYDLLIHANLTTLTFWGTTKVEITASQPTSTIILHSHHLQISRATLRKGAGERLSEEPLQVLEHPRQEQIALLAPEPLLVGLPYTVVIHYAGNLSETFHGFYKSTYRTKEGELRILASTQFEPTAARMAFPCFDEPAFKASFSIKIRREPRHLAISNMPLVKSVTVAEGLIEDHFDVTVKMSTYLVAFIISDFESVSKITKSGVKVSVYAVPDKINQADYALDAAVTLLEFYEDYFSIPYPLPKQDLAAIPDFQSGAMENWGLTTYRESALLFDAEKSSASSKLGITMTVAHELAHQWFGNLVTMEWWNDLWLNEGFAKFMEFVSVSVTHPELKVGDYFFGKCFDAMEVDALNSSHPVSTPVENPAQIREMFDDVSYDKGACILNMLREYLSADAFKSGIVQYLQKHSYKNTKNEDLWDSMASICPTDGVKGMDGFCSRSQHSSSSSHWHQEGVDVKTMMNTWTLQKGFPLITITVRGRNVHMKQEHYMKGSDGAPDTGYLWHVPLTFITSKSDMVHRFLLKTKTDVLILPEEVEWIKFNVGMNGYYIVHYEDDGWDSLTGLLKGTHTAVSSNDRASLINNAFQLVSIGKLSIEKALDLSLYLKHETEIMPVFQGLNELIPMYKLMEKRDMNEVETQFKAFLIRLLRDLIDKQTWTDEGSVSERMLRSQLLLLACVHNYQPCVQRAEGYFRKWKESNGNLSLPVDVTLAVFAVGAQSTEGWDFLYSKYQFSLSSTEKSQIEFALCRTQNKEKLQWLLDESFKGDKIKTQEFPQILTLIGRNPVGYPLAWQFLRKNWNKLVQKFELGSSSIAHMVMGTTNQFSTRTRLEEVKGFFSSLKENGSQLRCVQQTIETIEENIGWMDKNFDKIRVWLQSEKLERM
C2C12 statin – suppressors of statin myotoxicity in C2C12 myotubes, primary screen, cell-based, single point, plate reader; actives 0.78% (n = 330,000); AID 602340, 2012; C2C12 myotubes + simvastatin, ATP luminescence, 48 h; scaled: DMSO 0, geranylgeraniol control 100; rescue of ATP level, % at 7.49 µM;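 active = mean ATP rescue above about 67%, or every replicate alone reaching that limit, limit read from the data, passing the limit was not always enough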;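 also: myotubes were challenged with 10 µM simvastatin during compound exposure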
S100A4 MyoIIA – inhibitors of S100A4-myosin IIA peptide binding, primary screen, biochemical, fluorescence polarization, TAMRA-MyoIIA peptide. AID 652163, 2013. actives 0.14% (n = 360,000). inhibition, % at 10.7 µM;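 active = mean inhibition of at least 70% across replicates, with every replicate also reaching that level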
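Material: S100A4 monomer protein | Medium: HEPES pH 7.2 with CaCl2, KCl, NaCl, DTT, Triton | Reagent: Labelled myosin peptide probe, 5 nM | Doses: One dose per compound | Times: 5 min incubation before reading | Benchmarks: Neutral control DMSO, positive control TFP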
Rtt109 Vps75 – inhibitors of C. albicans Rtt109/Vps75 HAT, primary screen, biochemical, ThioGlo CoA-SH fluorescence, plate reader; Histone acetyltransferase RTT109 (Candida albicans (strain SC5314 / ATCC MYA-2876)), …; actives 0.16% (n = 330,000); purified Rtt109/Vps75, 4 h; inhibition, % at 34.9 µM;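 active = inhibition of at least 50% in every replicate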
PGC1a acetyl inh – inhibitors of PGC1a acetylation signal, primary screen, cell-based, U2OS, AlphaScreen, inhibitor mode | AID 651687, 2012 | AlphaScreen anti-acetyl-lysine; with virally co-expressed GCN5 acetyltransferase | inhibition, % at 15.6 µM | actives 0.17% (n = 350,000);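 active = every replicate shows inhibition of at least 40%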;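 also: 0% = neutral control wells and 100% = positive control wells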
* = called active by the depositor. Sampled rows, rich in hits. Any-hit rate of the full collection: about 0.98%.

What do the screens show for `O=C(Nc1ccccc1F)N1C[C@H]2[C@@H](c3ccccc31)[C@H](CO)N2C(=O)C1CCCCC1`?
ERAP1 inh: 0; C2C12 statin: 10; S100A4 MyoIIA: 1; PGC1a acetyl inh: -10

What do the screens show for `COc1ccc(N=C2SCC(c3ccc([N+](=O)[O-])cc3)=NN2CCO)cc1`?
ERAP1 inh: 0; S100A4 MyoIIA: 2; Rtt109 Vps75: 14; PGC1a acetyl inh: -12

What do the screens show for `O=C1CC(Sc2cccs2)C(=O)N1c1ccccc1` (stereo not drawn)?
ERAP1 inh: 2; C2C12 statin: 10; S100A4 MyoIIA: 0; Rtt109 Vps75: 2; PGC1a acetyl inh: -5

How did Fc1ccc(CSc2nnc(Cc3sc(-c4ccccc4)nc3-c3ccccc3)o2)cc1 do in these assays?
C2C12 statin: -6; Rtt109 Vps75: -5; PGC1a acetyl inh: -6

Results for Cc1ccc(S(=O)(=O)N(C)C[C@@H]2Oc3ncc(C#Cc4cccc(F)c4)cc3C(=O)N([C@H](C)CO)C[C@@H]2C)cc1 ?
ERAP1 inh: -5; C2C12 statin: 100*; S100A4 MyoIIA: 5; PGC1a acetyl inh: -3

How did CC(C)CC#Cc1ccc2c(c1)O[C@H](CN(C)Cc1ccccc1)[C@H](C)CN([C@@H](C)CO)S2(=O)=O do in these assays?
PGC1a acetyl inh: 48*

How did CC=Cc1ccc2n(c1=O)C[C@H]1[C@H](CO)[C@@H](C(=O)NCC3CC3)[C@@H]2N1Cc1cccnc1 (mixture of isomers) do in these assays?
ERAP1 inh: 3; C2C12 statin: -33; S100A4 MyoIIA: 122*

What do the screens show for `Cc1ccc(S(=O)(=O)Nc2ccc3c(c2)CC(=O)N([C@H](C)CO)C[C@@H](C)[C@@H](CN(C)Cc2ccc(C(F)(F)F)cc2)O3)cc1`?
C2C12 statin: 67*; PGC1a acetyl inh: -1

What do the screens show for `O=C(CSc1nnc2ccccn12)NNC(=O)c1cccc(Cl)c1`?
ERAP1 inh: 1; C2C12 statin: 113*; S100A4 MyoIIA: 0; Rtt109 Vps75: 58*; PGC1a acetyl inh: 0

How did CC(C)CC#Cc1cnc2c(c1)C(=O)N([C@H](C)CO)C[C@@H](C)[C@H](CN(C)C(=O)Cc1cccnc1)O2 do in these assays?
ERAP1 inh: 1; C2C12 statin: 4; S100A4 MyoIIA: -1; PGC1a acetyl inh: 6

Results for CCN(CC)c1ccc(C(=S)N2CCN(c3ccccc3)CC2)cc1 ?
C2C12 statin: 80*; Rtt109 Vps75: 53*; PGC1a acetyl inh: -7

Results for CCn1c(SCC(=O)c2ccc(OC)cc2)nnc1C(C)NC(=O)c1ccc(OC)cc1 (stereo not drawn) ?
C2C12 statin: 76*; Rtt109 Vps75: -7; PGC1a acetyl inh: 0

What do the screens show for `CN1C(=O)c2cc(NC(=O)Nc3cccc(Cl)c3)ccc2OC[C@H]2O[C@@H](CC(=O)O)CC[C@@H]21`?
ERAP1 inh: 1; C2C12 statin: 2; S100A4 MyoIIA: 2; PGC1a acetyl inh: 6

What do the screens show for `COc1ccc(S(=O)(=O)Nc2ccc3c(c2)C(=O)N([C@H](C)CO)C[C@H](C)[C@@H](CN(C)Cc2ccc4c(c2)OCO4)OCCCC[C@@H](C)O3)cc1`?
ERAP1 inh: -1; C2C12 statin: 17; S100A4 MyoIIA: 0; PGC1a acetyl inh: 5

What do the screens show for `CCC1CCc2c(sc(N)c2C(N)=O)C1` (stereo not drawn)?
ERAP1 inh: 2; C2C12 statin: 7; S100A4 MyoIIA: 2; Rtt109 Vps75: 1; PGC1a acetyl inh: 2

Results for COCC(=O)Nc1nc(-c2ccc(C)cc2)c(C)s1 ?
C2C12 statin: 123*; Rtt109 Vps75: 5; PGC1a acetyl inh: -3

Results for COC(=O)Cn1cc(C(=O)OC)c2ccccc21 ?
C2C12 statin: 98*; Rtt109 Vps75: -1; PGC1a acetyl inh: -18

Results for O=c1[nH]c2ccc(S(=O)(=O)N3CCCCC3)cc2[nH]1 ?
ERAP1 inh: -3; C2C12 statin: 8; S100A4 MyoIIA: 17; Rtt109 Vps75: 2; PGC1a acetyl inh: -4

What do the screens show for `Cc1ccc(S(=O)(=O)N2CCN(C(=O)C3Cc4ccccc4CN3C(=O)c3ccco3)CC2)cc1` (stereo not drawn)?
C2C12 statin: 98*; Rtt109 Vps75: -6; PGC1a acetyl inh: 6

Results for CS(=O)(=O)NCCSCc1ccco1 ?
ERAP1 inh: 0; C2C12 statin: -23; S100A4 MyoIIA: -4; Rtt109 Vps75: 53*; PGC1a acetyl inh: 4

What do the screens show for `C[C@H](CO)NC(=O)[C@@H]1C[C@H]1[C@@H](NP(=O)(c1ccccc1)c1ccccc1)c1ccccc1`?
ERAP1 inh: -1; C2C12 statin: 116*; S100A4 MyoIIA: -2; Rtt109 Vps75: 4; PGC1a acetyl inh: -6

How did COc1c2c(nc3occc13)C(CC=C(C)C)(OC)C(OC(C)=O)CC2 (stereo not drawn) do in these assays?
C2C12 statin: 8; Rtt109 Vps75: -6; PGC1a acetyl inh: -39

What do the screens show for `C[C@H](CO)N1C[C@H](C)[C@H](CN(C)C(=O)C2CC2)Oc2ncc(C#Cc3ccccc3F)cc2C1=O`?
ERAP1 inh: -1; C2C12 statin: -13; S100A4 MyoIIA: 6; PGC1a acetyl inh: 10

How did COc1ccccc1NC(=S)NCc1cccnc1 do in these assays?
ERAP1 inh: 6; S100A4 MyoIIA: -1; Rtt109 Vps75: -8

Results for C[C@H](CO)N1C[C@H](C)[C@@H](CN(C)Cc2ccc(-c3ccccc3)cc2)Oc2ccc(NS(C)(=O)=O)cc2CC1=O ?
ERAP1 inh: -2; C2C12 statin: 29; S100A4 MyoIIA: 2; PGC1a acetyl inh: -9

Results for O=C(Nc1ccc(C(F)(F)F)cc1)c1ccc2nc[nH]c2c1 ?
ERAP1 inh: 1; C2C12 statin: -21; S100A4 MyoIIA: -4; PGC1a acetyl inh: 3

How did COc1ccc(N2C(=O)c3ccc(NC(C)=O)cc3C2=O)cc1 do in these assays?
C2C12 statin: -17; Rtt109 Vps75: -3; PGC1a acetyl inh: -23

What do the screens show for `O=C(Cc1ccncc1)NCC[C@@H]1CC[C@@H](NC(=O)C2CCCC2)[C@@H](CO)O1`?
ERAP1 inh: 0; C2C12 statin: -3; S100A4 MyoIIA: -13; PGC1a acetyl inh: -2

Results for N#Cc1ccccc1/C=N/Nc1nc(-c2ccccc2)c2cc(Br)ccc2n1 ?
C2C12 statin: 99*; Rtt109 Vps75: 1; PGC1a acetyl inh: -2

Results for CN1CCN(S(=O)(=O)c2ccc3ccccc3c2)CC1 ?
C2C12 statin: 1; S100A4 MyoIIA: 0; Rtt109 Vps75: 5; PGC1a acetyl inh: 2
